Measured values taken from article PMC10975593 (ACS Omega, 2024).
Where two headings read alike, the source gives them in different places.

Legend:
Staphylococcus aureus = test: Disc diffusion antimicrobial test; assay type: cell-based; conditions: 24 h; for zone of inhibition at 100 µg/mL: Staphylococcus aureus, read-out: zone of inhibition (diameter of inhibition)
How it was run: (§1)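 Disc diffusion on nutrient agar, test compound at 100 μg/mL with DMSO as solvent. Plates incubated at 37 °C for 24 h after inoculation, then zone of inhibition measured and compared with standards. Controls were DMSO, amoxicillin, ciprofloxacin and tetracycline.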

A549 cancer cell line [1] = conditions: cited from earlier work
A549 cancer cell line [2] = test: MTT assay; assay type: cell-based; conditions: for IC50 / inhibition at 100 µM: Homo sapiens, A549, 72 h; for inhibition at 100 µM: read-out: experimental % of inhibition on A549 cancer cell line
How it was run: (§2)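 A549 in DMEM and MCF-7 in RPMI, each with 10% heat-inactivated FBS, 1% penicillin/streptomycin and 2 mmol/L glutamine at 37 °C, 5% CO2. Seeded at 2000 (A549) or 10,000 (MCF-7) cells/well and attached 24 h. Then 72 h with test compound at varying concentrations. MTT (5 mg/mL stock) added for 4 h at 37 °C, formazan dissolved in DMSO, absorbance read at 450/540 nm. Triplicates in three separate experiments.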

MCF-7 cancer cell line = test: MTT assay; assay type: cell-based
How it was run: as §2

Escherichia coli = test: Disc diffusion antimicrobial test; assay type: cell-based; conditions: 24 h; for zone of inhibition at 100 µg/mL: Escherichia coli, read-out: zone of inhibition (diameter of inhibition)
How it was run: as §1

PI3Kγ enzyme = PI3Kγ enzyme (Homo sapiens, UniProt P48736); test: Adapta universal kinase assay, anti-PI3Kγ activity; assay type: biochemical
Chain of PI3Kγ enzyme (P48736 whole entry): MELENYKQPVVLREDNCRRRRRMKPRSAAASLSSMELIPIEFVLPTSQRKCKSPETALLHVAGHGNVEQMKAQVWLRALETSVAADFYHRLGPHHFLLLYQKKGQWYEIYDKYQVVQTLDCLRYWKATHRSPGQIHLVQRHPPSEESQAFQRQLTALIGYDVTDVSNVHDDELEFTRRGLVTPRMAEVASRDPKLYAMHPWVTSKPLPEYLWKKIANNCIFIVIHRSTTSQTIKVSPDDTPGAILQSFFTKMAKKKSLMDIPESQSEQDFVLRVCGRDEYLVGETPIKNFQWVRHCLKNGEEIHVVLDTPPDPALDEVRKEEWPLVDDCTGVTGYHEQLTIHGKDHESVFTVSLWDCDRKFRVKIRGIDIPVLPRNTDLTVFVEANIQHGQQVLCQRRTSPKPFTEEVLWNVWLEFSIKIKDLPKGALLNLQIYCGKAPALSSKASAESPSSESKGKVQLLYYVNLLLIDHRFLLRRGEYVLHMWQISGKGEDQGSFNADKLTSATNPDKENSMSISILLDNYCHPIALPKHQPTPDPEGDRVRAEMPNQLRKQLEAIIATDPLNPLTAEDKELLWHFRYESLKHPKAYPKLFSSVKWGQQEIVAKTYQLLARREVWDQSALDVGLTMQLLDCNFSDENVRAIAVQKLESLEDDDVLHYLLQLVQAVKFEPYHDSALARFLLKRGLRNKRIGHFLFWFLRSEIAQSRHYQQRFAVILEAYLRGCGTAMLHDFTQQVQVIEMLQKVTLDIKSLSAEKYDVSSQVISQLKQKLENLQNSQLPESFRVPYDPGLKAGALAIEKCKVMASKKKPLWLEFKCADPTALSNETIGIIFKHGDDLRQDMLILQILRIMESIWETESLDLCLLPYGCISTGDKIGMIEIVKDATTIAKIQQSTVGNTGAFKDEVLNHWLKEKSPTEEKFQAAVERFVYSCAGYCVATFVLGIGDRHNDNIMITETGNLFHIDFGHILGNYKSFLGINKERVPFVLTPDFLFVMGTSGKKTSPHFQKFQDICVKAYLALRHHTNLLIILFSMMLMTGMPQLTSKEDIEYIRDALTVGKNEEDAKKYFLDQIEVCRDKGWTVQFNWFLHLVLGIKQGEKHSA
How it was run: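 Adapta ADP-detection TR-FRET immunoassay with test compound at 100 μM. The kinase reaction runs 60 min. It is then stopped by a detection solution of EDTA, europium-labelled anti-ADP antibody and Alexa Fluor 647-labelled ADP tracer. ADP formed displaces the tracer and lowers the TR-FRET signal. ADP formation is calculated from the emission ratio.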

Fibro cell line = test: % inhibition on normal cell line; assay type: cell-based; conditions: for inhibition at 10 µM: read-out: %inhibition at 10 μM; for inhibition at 100 µM: read-out: %inhibition at 100 μM
[3] = read-out: % of inhibition (mean) against PI3Kγ enzyme
[4] = read-out: % of inhibition against PI3Kγ enzyme, point 1
[5] = read-out: % of inhibition against PI3Kγ enzyme, point 2

Compound	inhibition at 100 µM (PI3Kγ enzyme; [3]) [%]	inhibition at 100 µM (PI3Kγ enzyme; [4]) [%]	inhibition at 100 µM (PI3Kγ enzyme; [5]) [%]	zone of inhibition at 100 µg/mL (Staphylococcus aureus) [mm]	inhibition at 100 µM (A549 cancer cell line [2]) [%]	zone of inhibition at 100 µg/mL (Escherichia coli) [mm]	inhibition at 10 µM (Fibro cell line) [%]	inhibition at 100 µM (Fibro cell line) [%]	also measured
CC1(C)S[C@@H]2[C@H](NC(=O)[C@H](N)c3ccc(O)cc3)C(=O)N2[C@H]1C(=O)O [Amoxicillin, reference compound]				22					
COc1cccc2c1C(=O)c1c(O)c3c(c(O)c1C2=O)C[C@@](O)(C(=O)CO)C[C@@H]3O[C@H]1C[C@H](N)[C@H](O)[C@H](C)O1 [Doxorubicin, reference compound]					82.2				IC50 (A549 cancer cell line [1]; read-out: reported IC50 against A549): 0.071 µM; IC50 (A549 cancer cell line [2]): 16.6 µM
CN(C)C1CCN(C(=O)c2ccc(NC(=O)Nc3ccc(-c4nc(N5CCOCC5)nc(N5CCOCC5)n4)cc3)cc2)CC1 [Gedatolisib, reference compound]									IC50 (A549 cancer cell line [1]; read-out: reported IC50): 9.05 µM; IC50 (A549 cancer cell line [2]): 16.5 µM; IC50 (MCF-7 cancer cell line; Homo sapiens, MCF7, 72 h): 13.1 µM
O=C(CNC1CCCCC1)Nc1nc2ccccc2s1 [OMS1, N-(1,3-benzothiazol-2-yl)-2-(cyclohexylamino)acetamide]	47	54	40	22	1.72	0	0.85	13	
O=C(CNc1ccc(F)cc1)Nc1nc2ccccc2s1 [OMS3, N-(1,3-benzothiazol-2-yl)-2-(4-fluoroanilino)acetamide]	24	20	28	15	2.8	0	10.3	63.8	
O=C(CNc1ccc(I)cc1)Nc1nc2ccccc2s1 [OMS4, N-(1,3-benzothiazol-2-yl)-2-(4-iodoanilino)acetamide]	0	0	0	10	-2.32	0	1.32	27.6	
NS(=O)(=O)c1ccc(NCC(=O)Nc2nc3ccccc3s2)cc1 [OMS6, N-(1,3-benzothiazol-2-yl)-2-(4-sulfamoylanilino)acetamide]	13	3	22	0	39.6	0	1.52	62.7	
N=C(N)NS(=O)(=O)c1ccc(NCC(=O)Nc2nc3ccccc3s2)cc1 [OMS7, N-(1,3-benzothiazol-2-yl)-2-[4-(carbamimidoylsulfamoyl)anilino]acetamide]	25	29	22	0	-3.59	0	1.88	16.4	
O=C(CNc1ccc(S(=O)(=O)Nc2ccccn2)cc1)Nc1nc2ccccc2s1 [OMS8, N-(1,3-benzothiazol-2-yl)-2-{4-[(pyridine-2-yl)sulfamoyl]anilino}acetamide]	0	0	0	0	11.2	0	8.62	43.3	
CNC(=O)c1cc(Oc2ccc(NC(=O)Nc3ccc(Cl)c(C(F)(F)F)c3)cc2)ccn1 [Sorafenib, reference compound]							10.7	26.3	
N-(benzo[d]thiazol-2-yl)-2-(4-(2-oxo-2-(piperazin-1-yl)ethyl)piperazin-1-yl)acetamide [OMS15]									zone of inhibition (diameter of inhibition) (Escherichia coli; disc diffusion, 100 μg/mL, E. coli): 0 mm; experimental % of inhibition on A549 cancer cell line (A549 cancer cell line [2]; 100 μM, 72 h, MTT): 56.69%; zone of inhibition (diameter of inhibition) (Staphylococcus aureus; disc diffusion, 100 μg/mL, S. aureus): 0 mm; % of inhibition against PI3Kγ enzyme, point 1 (PI3Kγ enzyme; 100 μM): 0%; % of inhibition against PI3Kγ enzyme, point 2 (PI3Kγ enzyme; 100 μM): 0%; % of inhibition (mean) against PI3Kγ enzyme (PI3Kγ enzyme; 100 μM, mean of 2 trials): 0%; %inhibition at 10 μM (Fibro cell line; Fibro cell line (normal), 10 μM): 34.8%; %inhibition at 100 μM (Fibro cell line; Fibro cell line (normal), 100 μM): 70%; experimental % of inhibition on MCF-7 cancer cell line (MCF-7 cancer cell line; 100 μM, 72 h, MTT): –23.63%

The next lines start with results.

inhibition at 100 µM (PI3Kγ enzyme; [3]) [%]	inhibition at 100 µM (PI3Kγ enzyme; [4]) [%]	inhibition at 100 µM (PI3Kγ enzyme; [5]) [%]	Compound	zone of inhibition at 100 µg/mL (Staphylococcus aureus) [mm]	inhibition at 100 µM (A549 cancer cell line [2]) [%]	zone of inhibition at 100 µg/mL (Escherichia coli) [mm]	inhibition at 10 µM (Fibro cell line) [%]	inhibition at 100 µM (Fibro cell line) [%]	also measured
2	0	3	O=C(CN1CCOCC1)Nc1nc2ccccc2s1 [OMS9, N-(1,3-benzothiazol-2-yl)-2-(morpholin-4-yl)acetamide]	0	17.2	0	11.8	3.11	
2	3	0	O=C(CN1CCN(c2cccc(O)c2)CC1)Nc1nc2ccccc2s1 [OMS10, N-(1,3-benzothiazol-2-yl)-2-[4-(3-hydroxyphenyl)piperazin-1-yl]acetamide]	11	38.1	0	15.9	44.1	
3	6	0	O=C(CN1CCN(c2ccc([N+](=O)[O-])cc2)CC1)Nc1nc2ccccc2s1 [OMS11, N-(1,3-benzothiazol-2-yl)-2-[4-(4-nitrophenyl)piperazin-1-yl]acetamide]	0	22	0	21.3	19.2	
16	28	4	O=C(CN1CCN(c2ccccc2O)CC1)Nc1nc2ccccc2s1 [OMS12, N-(1,3-benzothiazol-2-yl)-2-[4-(2-hydroxyphenyl)piperazin-1-yl]acetamide]	20	48.5	0	24.3	22.2	
3	-2	8	O=C(CN1CCN(c2ccccn2)CC1)Nc1nc2ccccc2s1 [OMS13, N-(1,3-benzothiazol-2-yl)-2-[4-(pyridin-2-yl)piperazin-1-yl]acetamide]	0	26.9	0	21.1	13.8	
1	2	0	O=C(CN1CCN(CC(=O)Nc2nc3ccccc3s2)CC1)Nc1nc2ccccc2s1 [OMS16, 2,2′-(piperazine-1,4-diyl)bis(N-(benzo[d]thiazol-2-yl)acetamide)]	0	56.6	0	53.8	70.1	
